For assay [1], the target named is 5'-AMP-activated protein kinase catalytic subunit alpha-2 (Homo sapiens) (UniProt P54646). The assay is described as follows: Inhibition of human recombinant AMPKa2 at 40 nM in presence of ATP by radiometric assay relative to control. The method in brief:
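Panel of 327 recombinant human kinases, each assayed in vitro by radiometric activity assay in duplicate at a single inhibitor concentration per compound, chosen with reference to its ULK1 inhibition. Activity remaining was expressed as percent of vehicle control, and percent inhibition was calculated as 100 minus percent activity remaining.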

Assay [2] addresses Serine/threonine-protein kinase PLK2 (Homo sapiens) (UniProt Q9NYY3). The assay is described as follows: Inhibition of human recombinant PLK2 at 500 nM related to control ULK1.
Assay [3] addresses T1, Serine/threonine-protein kinase Sgk2 (Homo sapiens) (UniProt Q9HBY8).
T1 sequence (whole entry): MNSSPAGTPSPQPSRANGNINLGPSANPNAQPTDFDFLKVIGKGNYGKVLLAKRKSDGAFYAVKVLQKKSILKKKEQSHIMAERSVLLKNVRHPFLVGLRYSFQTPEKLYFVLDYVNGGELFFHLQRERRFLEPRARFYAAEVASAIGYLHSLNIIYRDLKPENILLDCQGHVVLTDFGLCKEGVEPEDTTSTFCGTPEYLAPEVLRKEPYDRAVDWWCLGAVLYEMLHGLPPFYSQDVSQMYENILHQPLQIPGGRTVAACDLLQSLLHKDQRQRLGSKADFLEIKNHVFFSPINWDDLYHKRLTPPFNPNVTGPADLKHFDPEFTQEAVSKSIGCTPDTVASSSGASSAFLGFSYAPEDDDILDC
The experiment in a line: Inhibition of human recombinant SGK2 at 500 nM related to control ULK1.

In assay [4] the target is Dual specificity mitogen-activated protein kinase kinase 2 (Homo sapiens) (UniProt P36507). The experiment in a line: Inhibition of human recombinant MAP2K2 at 500 nM in presence of ATP by radiometric assay relative to control.
Sequence of Dual specificity mitogen-activated protein kinase kinase 2 (Homo sapiens) (P36507 whole entry): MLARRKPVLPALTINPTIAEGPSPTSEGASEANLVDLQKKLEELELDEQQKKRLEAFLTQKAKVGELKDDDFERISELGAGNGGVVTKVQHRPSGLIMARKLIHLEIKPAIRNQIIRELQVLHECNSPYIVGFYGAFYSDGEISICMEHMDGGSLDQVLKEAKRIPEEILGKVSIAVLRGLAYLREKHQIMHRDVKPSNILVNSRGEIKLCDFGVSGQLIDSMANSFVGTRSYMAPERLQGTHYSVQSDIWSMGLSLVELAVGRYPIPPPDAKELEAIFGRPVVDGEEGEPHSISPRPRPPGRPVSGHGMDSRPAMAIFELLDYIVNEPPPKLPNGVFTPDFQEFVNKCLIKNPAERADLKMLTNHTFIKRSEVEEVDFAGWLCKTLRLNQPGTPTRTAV
Assay [5] addresses T2, Serine/threonine-protein kinase TAO2 (Homo sapiens) (UniProt Q9UL54).
T2 sequence (whole entry): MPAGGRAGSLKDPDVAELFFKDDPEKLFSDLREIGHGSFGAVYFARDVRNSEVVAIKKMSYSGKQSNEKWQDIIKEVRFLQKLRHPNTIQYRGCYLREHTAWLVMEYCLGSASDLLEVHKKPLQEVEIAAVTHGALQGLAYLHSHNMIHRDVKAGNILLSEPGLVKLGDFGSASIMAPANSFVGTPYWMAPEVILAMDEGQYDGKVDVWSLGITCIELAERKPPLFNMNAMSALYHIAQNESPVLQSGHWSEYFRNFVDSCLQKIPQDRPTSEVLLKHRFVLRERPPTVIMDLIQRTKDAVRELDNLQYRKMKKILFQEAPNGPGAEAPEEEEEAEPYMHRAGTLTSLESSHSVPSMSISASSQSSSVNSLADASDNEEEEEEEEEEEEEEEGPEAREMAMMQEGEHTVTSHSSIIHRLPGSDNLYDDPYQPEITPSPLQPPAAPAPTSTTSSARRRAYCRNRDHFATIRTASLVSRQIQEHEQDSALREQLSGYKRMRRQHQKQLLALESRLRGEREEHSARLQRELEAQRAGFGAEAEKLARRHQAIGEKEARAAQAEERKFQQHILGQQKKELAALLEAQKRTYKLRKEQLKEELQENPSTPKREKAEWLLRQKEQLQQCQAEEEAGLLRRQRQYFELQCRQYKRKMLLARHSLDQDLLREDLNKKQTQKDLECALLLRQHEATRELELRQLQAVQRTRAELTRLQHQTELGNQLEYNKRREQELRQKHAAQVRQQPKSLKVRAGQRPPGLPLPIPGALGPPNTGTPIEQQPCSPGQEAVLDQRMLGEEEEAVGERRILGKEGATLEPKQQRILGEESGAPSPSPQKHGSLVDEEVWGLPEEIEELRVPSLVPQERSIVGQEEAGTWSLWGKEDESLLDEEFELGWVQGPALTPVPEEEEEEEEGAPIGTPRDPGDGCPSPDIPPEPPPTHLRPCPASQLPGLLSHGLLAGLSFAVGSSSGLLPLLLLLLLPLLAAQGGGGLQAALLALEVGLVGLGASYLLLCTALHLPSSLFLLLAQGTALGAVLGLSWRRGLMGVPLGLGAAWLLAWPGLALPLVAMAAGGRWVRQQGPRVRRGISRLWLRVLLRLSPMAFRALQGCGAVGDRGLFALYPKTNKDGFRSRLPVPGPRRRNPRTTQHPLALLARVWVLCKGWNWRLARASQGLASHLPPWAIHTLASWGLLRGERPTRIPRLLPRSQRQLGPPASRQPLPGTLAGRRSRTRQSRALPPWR
The experiment in a line: Inhibition of human recombinant TAO2 at 500 nM in presence of ATP by radiometric assay relative to control.

Assay [6] addresses Homeodomain-interacting protein kinase 2 (Homo sapiens) (UniProt Q9H2X6). The assay is described as follows: Inhibition of human recombinant HIPK2 at 500 nM related to control ULK1.
The target of assay [7] is Receptor tyrosine-protein kinase erbB-4 (Homo sapiens) (UniProt Q15303). The experiment in a line: Inhibition of human recombinant ErbB4 at 15 nM in presence of ATP by radiometric assay relative to control.
Sequence of Receptor tyrosine-protein kinase erbB-4 (Homo sapiens) (Q15303 whole entry): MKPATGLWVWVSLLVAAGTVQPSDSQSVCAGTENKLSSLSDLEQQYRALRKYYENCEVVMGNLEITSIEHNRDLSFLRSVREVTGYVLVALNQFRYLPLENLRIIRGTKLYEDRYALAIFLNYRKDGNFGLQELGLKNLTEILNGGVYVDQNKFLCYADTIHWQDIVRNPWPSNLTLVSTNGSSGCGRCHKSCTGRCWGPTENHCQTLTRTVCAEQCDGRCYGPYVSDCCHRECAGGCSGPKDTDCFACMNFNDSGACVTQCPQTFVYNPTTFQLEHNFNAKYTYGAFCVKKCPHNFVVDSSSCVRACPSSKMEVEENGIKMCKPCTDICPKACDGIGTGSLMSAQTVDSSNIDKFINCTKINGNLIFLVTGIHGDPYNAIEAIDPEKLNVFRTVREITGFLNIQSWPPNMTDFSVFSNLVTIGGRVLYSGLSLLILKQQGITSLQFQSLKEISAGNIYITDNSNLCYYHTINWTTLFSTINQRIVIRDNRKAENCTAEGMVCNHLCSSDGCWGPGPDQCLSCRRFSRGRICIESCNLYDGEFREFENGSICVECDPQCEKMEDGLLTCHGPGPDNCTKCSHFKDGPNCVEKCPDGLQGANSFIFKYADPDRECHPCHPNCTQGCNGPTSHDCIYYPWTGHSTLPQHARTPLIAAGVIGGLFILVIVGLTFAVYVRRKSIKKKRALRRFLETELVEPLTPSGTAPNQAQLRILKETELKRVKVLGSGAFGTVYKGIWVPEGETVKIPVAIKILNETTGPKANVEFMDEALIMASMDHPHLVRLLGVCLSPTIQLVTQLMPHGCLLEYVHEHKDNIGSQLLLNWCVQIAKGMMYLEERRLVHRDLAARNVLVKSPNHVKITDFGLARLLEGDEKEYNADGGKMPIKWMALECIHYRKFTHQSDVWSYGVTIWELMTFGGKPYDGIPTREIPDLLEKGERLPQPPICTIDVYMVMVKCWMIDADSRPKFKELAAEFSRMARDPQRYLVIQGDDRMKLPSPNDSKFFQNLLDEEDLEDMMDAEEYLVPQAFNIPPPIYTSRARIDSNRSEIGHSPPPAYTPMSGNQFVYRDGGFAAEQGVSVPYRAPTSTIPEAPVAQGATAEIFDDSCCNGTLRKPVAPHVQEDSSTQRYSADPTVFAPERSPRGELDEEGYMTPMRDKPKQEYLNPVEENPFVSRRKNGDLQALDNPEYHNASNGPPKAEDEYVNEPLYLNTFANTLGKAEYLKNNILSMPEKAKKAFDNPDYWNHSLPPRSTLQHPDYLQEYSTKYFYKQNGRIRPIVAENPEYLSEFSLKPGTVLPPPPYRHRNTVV
Assay [8] has as its system G protein-coupled receptor kinase 7 (Homo sapiens). The assay is described as follows: Inhibition of human recombinant GPRK7 at 15 nM in presence of ATP by radiometric assay relative to control.
Assay [9] addresses T3, NUAK family SNF1-like kinase 2 (Homo sapiens) (UniProt Q9H093).
T3 sequence (whole entry): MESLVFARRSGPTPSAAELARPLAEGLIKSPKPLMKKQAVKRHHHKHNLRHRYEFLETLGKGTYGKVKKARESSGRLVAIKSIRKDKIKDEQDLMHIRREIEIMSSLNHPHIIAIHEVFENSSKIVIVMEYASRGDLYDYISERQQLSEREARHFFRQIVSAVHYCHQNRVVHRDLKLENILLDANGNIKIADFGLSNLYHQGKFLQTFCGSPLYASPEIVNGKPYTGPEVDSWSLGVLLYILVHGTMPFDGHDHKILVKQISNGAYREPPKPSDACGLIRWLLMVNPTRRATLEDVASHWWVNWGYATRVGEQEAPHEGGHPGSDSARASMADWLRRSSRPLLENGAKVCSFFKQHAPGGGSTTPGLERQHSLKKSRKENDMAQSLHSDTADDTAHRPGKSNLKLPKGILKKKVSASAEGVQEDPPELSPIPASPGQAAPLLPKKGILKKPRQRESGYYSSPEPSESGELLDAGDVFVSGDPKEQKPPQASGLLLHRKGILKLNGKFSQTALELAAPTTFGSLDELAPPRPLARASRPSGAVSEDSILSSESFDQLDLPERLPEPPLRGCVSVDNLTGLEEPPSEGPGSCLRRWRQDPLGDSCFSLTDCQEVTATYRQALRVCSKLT
The experiment in a line: Inhibition of human recombinant NuaK2 at 15 nM related to control ULK1.

In assay [10] the target is Calcium/calmodulin-dependent protein kinase type 1G (Homo sapiens) (UniProt Q96NX5). The assay is described as follows: Inhibition of human recombinant CaMK1g at 15 nM in presence of ATP by radiometric assay relative to control.
Sequence of Calcium/calmodulin-dependent protein kinase type 1G (Homo sapiens) (Q96NX5 whole entry): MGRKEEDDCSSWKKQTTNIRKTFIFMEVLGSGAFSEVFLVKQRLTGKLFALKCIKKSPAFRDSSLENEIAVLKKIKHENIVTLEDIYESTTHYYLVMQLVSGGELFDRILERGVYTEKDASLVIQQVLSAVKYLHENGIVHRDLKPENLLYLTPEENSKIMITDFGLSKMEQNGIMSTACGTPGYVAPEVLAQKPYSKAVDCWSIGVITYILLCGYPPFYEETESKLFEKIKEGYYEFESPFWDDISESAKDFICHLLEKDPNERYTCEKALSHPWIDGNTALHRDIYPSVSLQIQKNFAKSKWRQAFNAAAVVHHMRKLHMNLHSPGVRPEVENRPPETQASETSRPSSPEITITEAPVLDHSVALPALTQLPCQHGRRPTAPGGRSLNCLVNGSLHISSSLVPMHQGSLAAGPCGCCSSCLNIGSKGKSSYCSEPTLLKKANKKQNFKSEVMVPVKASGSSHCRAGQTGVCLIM

Sequence of Homeodomain-interacting protein kinase 2 (Homo sapiens) (Q9H2X6 whole entry, looked up): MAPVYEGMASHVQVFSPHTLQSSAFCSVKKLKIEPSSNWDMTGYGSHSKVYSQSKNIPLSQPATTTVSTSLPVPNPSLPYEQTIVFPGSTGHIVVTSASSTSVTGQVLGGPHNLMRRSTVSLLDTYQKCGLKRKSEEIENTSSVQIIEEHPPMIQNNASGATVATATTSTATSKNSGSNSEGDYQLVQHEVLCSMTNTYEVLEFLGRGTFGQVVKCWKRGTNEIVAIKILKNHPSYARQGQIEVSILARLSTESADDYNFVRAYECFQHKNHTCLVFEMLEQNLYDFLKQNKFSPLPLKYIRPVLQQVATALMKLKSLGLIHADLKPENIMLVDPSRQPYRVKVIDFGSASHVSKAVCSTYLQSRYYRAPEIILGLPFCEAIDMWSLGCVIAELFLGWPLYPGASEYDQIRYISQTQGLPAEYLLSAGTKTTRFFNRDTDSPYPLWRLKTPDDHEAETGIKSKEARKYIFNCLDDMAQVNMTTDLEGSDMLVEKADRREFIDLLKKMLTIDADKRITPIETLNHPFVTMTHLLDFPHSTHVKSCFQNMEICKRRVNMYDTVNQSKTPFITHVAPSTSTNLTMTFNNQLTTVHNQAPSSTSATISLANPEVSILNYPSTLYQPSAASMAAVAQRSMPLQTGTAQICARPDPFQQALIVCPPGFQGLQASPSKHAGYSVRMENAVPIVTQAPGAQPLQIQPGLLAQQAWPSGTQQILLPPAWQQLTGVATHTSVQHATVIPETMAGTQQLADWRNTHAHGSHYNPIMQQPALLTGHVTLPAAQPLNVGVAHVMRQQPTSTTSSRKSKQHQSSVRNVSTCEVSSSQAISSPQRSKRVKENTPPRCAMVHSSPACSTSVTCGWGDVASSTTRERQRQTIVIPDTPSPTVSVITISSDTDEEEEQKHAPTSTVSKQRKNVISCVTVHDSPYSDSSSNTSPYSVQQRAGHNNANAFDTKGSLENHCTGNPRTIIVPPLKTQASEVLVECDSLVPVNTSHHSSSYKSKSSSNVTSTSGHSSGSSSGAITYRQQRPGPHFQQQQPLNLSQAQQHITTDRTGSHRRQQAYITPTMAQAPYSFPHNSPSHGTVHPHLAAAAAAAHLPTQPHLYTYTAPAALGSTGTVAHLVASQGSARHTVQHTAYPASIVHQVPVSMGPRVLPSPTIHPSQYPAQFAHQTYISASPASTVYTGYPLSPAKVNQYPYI
Sequence of 5'-AMP-activated protein kinase catalytic subunit alpha-2 (Homo sapiens) (P54646 whole entry, looked up): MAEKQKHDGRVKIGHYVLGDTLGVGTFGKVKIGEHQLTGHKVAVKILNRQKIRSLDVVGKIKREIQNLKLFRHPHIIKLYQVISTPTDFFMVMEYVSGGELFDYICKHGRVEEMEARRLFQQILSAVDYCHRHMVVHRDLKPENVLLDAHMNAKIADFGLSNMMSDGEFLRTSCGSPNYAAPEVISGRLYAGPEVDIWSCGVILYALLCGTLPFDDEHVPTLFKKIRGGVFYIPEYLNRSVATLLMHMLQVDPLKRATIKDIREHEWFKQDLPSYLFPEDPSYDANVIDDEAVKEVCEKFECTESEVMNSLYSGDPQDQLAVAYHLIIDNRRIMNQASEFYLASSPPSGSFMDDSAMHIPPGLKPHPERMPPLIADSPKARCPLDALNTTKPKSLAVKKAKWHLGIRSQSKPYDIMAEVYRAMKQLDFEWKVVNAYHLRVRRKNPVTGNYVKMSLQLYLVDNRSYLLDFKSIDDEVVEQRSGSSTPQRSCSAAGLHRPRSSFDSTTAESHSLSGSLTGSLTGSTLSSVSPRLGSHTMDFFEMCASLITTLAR
Sequence of Serine/threonine-protein kinase PLK2 (Homo sapiens) (Q9NYY3 whole entry, looked up): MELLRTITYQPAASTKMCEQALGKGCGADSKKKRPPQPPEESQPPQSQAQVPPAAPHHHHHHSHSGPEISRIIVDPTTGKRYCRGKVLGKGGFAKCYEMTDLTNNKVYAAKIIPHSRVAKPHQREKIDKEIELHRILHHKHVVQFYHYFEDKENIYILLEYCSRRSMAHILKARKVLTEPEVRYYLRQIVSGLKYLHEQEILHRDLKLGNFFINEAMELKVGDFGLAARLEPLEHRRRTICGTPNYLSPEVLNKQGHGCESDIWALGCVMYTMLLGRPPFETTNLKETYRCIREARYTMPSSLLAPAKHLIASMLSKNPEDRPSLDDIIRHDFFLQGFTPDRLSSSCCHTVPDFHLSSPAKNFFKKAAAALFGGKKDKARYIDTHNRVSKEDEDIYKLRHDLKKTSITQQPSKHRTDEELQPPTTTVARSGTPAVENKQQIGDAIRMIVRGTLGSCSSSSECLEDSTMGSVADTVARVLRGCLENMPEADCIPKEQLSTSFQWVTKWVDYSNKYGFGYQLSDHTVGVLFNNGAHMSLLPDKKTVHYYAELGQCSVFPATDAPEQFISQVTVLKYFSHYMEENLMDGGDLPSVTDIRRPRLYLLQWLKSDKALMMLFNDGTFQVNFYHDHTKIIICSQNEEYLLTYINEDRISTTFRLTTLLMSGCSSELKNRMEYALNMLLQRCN

On to `O=C(N[C@@H](C1CC1)C(F)(F)F)c1cc(-c2cnn3cc(-c4ccc(F)cc4)cnc23)cs1`, for which, in assay [1], the inhibition was determined as 7%.
For `CNC(=O)c1ccccc1Oc1nc(Nc2cc(OC)c(OC)c(OC)c2)ncc1Br`, the fold change (FC) was 0.05 in assay [2], 0.23 in [3] and 0 in [6]. Also, the inhibition in assay [4] and in assay [5] was 0% in each case.
As to `CC(C)[C@H](NC(=O)c1cc(-c2cnn3cc(-c4ccc(OCCN5CCCCC5)cc4)cnc23)cs1)C(F)(F)F`, the inhibition in assay [7], in [8] and in assay [10] was 0% in each case. Also, in assay [9], the fold change (FC) came to 0.2.

Usually inhibition stands for the share of the control response that was lost under treatment.

The values are drawn from ChEMBL document CHEMBL5653631, “A Potent and Selective ULK1 Inhibitor Suppresses Autophagy and Sensitizes Cancer Cells to Nutrient Stress” (iScience, 2018).
